Measured values reported in ChEMBL document CHEMBL1146510, “New cytotoxic naphthopyrane derivatives from Adenaria floribunda” (2004).
Converted amounts (≈) assume the structure as drawn.

How the values were obtained:
Assay type in all cases: functional
MCF7 = assay: Cytotoxicity against human MCF7 cells
Method in brief: (§1)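 Human cancer cell lines tested: MCF-7 (breast), H-460 (lung) and SF-268 (central nervous system). Cytotoxicity was run by a previously published cell-line screening method. The same three lines were used to follow activity through fractionation.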

NCI-H460 = assay: Cytotoxicity against human H460 cells; method in brief: as §1
SF-268 = assay: Cytotoxicity against human SF268 cells; method in brief: as §1

| SMILES | GI50 (MCF7) | GI50 (NCI-H460) | GI50 (SF-268) |
| --- | --- | --- | --- |
| COc1c(CC=C(C)C)c(O)c2c(O)c3c(cc2c1CC=C(C)C)O[C@H](C)CC3=O [ADENAFLORINE A] | 0.24 µg/mL (≈ 0.585 µM) | 0.16 µg/mL (≈ 0.39 µM) | 0.13 µg/mL (≈ 0.317 µM) |
| CC(=O)c1c2c(c3cc(OCC=C(C)C)c(CC=C(C)C)c(O)c3c1O)C=CC(C)(C)O2 [ADENAFLORINE C] | 1.2 µg/mL (≈ 2.75 µM) | 1.1 µg/mL (≈ 2.52 µM) | 1.4 µg/mL (≈ 3.21 µM) |
| COc1c(CC=C(C)C)c(O)c2c(O)c3c(=O)cc(C)oc3cc2c1CC=C(C)C [ADENAFLORINE B] | 4.3 µg/mL (≈ 10.5 µM) | 2.9 µg/mL (≈ 7.1 µM) | 3.9 µg/mL (≈ 9.55 µM) |
| CC(=O)c1c(O)c(CC=C(C)C)c2cc(OCC=C(C)C)c3c(c2c1O)OC(C)(C)C=C3 [ADENAFLORINE D] | > 10 µg/mL | 9.3 µg/mL (≈ 21.3 µM) | > 10 µg/mL |
